Tests used:
[1] = biological target: T1, Neprilysin (Oryctolagus cuniculus, UniProt P08049); test: Inhibitory activity was tested against neutral endopeptidase
T1 sequence (P08049 whole entry): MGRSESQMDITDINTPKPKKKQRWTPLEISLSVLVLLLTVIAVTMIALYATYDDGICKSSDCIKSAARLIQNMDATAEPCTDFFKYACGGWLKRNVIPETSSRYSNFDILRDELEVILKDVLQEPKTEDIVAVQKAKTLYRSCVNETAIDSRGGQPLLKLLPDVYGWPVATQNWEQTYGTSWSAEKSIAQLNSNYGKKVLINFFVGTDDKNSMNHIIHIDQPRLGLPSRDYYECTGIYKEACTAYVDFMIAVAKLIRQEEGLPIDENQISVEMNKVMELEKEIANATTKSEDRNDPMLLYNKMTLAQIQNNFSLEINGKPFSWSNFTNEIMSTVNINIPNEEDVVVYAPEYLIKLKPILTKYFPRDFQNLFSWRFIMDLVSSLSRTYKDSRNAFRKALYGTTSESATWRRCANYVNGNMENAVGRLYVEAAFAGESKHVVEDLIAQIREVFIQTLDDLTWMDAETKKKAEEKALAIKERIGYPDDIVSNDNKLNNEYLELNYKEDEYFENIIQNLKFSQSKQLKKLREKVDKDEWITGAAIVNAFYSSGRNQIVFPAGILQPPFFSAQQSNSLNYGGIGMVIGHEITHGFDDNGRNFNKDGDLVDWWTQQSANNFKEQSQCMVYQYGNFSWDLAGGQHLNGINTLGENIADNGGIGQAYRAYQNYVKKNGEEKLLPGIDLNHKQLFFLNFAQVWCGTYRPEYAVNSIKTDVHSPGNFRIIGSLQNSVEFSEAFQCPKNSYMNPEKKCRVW
Outline: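 Rabbit kidney enzyme purified to homogeneity, 1 pmol/100 µL final, preincubated 15 min at 25 °C with or without rising inhibitor concentrations in 50 mM Tris-HCl pH 7.4. [3H]Tyr-D-Ala2-Leu-enkephalin then added to 20 nM final and run 30 min. Stopped with 0.5 M HCl, tritiated metabolites separated on polystyrene beads. IC50 as mean ± SEM of three independent determinations, each in triplicate.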

[2] = biological target: T2, Angiotensin-converting enzyme (Rattus norvegicus, UniProt P47820); test: Inhibitory activity against angiotensin I converting enzyme
T2 sequence (P47820 whole entry): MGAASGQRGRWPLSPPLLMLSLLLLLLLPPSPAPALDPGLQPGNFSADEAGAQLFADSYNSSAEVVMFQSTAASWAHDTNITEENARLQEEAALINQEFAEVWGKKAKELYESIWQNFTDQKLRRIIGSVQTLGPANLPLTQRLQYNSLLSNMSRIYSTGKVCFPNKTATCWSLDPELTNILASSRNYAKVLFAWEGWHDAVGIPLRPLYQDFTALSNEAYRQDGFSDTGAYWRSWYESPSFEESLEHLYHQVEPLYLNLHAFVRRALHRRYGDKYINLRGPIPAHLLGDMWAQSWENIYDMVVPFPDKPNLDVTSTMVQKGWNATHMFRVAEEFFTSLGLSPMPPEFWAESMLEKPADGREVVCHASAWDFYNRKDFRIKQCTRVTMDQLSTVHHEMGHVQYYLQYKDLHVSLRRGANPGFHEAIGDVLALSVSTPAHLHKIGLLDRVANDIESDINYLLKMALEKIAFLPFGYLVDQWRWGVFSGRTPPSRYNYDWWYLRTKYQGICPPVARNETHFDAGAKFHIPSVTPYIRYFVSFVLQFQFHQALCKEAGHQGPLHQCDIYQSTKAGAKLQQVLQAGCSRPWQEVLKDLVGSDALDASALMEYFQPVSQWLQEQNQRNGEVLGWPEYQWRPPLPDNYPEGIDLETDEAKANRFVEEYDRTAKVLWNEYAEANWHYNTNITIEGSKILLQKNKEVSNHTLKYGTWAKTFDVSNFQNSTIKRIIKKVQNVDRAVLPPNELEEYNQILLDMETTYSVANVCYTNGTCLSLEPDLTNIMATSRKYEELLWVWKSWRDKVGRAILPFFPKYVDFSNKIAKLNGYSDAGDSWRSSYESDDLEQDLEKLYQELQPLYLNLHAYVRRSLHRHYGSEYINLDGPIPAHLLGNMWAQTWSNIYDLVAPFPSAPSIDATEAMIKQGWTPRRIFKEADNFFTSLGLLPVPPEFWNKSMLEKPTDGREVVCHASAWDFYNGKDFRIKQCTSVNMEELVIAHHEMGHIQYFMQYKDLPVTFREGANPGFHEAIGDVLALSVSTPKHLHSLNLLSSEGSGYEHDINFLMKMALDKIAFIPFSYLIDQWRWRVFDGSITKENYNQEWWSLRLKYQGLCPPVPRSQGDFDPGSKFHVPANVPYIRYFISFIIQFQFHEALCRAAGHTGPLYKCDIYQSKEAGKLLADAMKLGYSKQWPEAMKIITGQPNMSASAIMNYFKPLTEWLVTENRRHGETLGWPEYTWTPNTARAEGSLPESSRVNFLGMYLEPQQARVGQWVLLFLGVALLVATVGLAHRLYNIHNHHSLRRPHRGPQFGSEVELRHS
Outline: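 Rat testis enzyme purified to homogeneity, 0.02 pmol/100 µL final, preincubated 15 min at 37 °C with varied inhibitor levels in 50 mM Tris-HCl pH 8.0. N-Cbz-Phe-His-Leu then added to 0.05 mM final and run 15 min. Stopped with 2 M NaOH, His-Leu measured fluorimetrically (ex 365, em 495 nm) against a His-Leu calibration curve. IC50 as mean ± SEM of three independent determinations, each in triplicate.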

Row | Structure (SMILES) | IC50 [1] [nM] | IC50 [2] [nM]
1 | C=C(C)[C@@H]1CC[C@]2(C(=O)N[C@H](C(=O)O)[C@@H](C)CC)CC[C@]3(C)[C@H](CC[C@@H]4[C@@]5(C)CC[C@H](O)C(C)(C)[C@@H]5CC[C@]43C)[C@@H]12 | 5.5 | 6.3
2 | CC[C@@H](C)[C@H](S)C(=O)N[C@H](C(=O)N[C@@H](Cc1ccc(O)cc1)C(=O)O)C(C)c1ccccc1 (stereo not given in full) | 32 | 33
3 | CC[C@H](C)[C@H](NC(=O)[C@@H](S)C(C)C)C(=O)N1C(C(=O)O)CC2CCCCC21 (stereo not given in full) | 175 | 28
4 | CC(C)(NC(=O)[C@@H](S)CCc1ccccc1)C(=O)N1CCCC1C(=O)O (stereo not given in full) | 46 | 1.6
5 | O=C(O)[C@H](Cc1ccccc1)NC(=O)[C@@H](S)Cc1ccccc1 | 23 | 44
6 | CC(C)[C@H](NC(=O)[C@@H](S)Cc1ccccc1)C(=O)N1CCCC1C(=O)O (stereo not given in full) | 24 | 0.85
7 | O=C(O)[C@H](Cc1ccc(O)cc1)NC(=O)[C@H](Cc1ccccc1)NC(=O)[C@@H](S)CCc1ccccc1 | 20 | 1.5
8 | C[C@H](NC(=O)[C@@H](S)Cc1ccccc1)C(=O)N1CCCC1 | 22 | 150
9 | CC[C@@H](C)[C@H](NC(=O)[C@@H](S)c1ccccc1)C(=O)N1CCCC1C(=O)O (stereo not given in full) | 130 | 28
10 | CC[C@@H](C)[C@H](NC(=O)[C@@H](S)Cc1ccccc1)C(=O)N1CCCC1C(=O)O (stereo not given in full) | 24 | 1.7
11 | O=C(O)[C@H](Cc1c[nH]c2ccccc12)NC(=O)[C@H](Cc1ccccc1)NC(=O)[C@@H](S)Cc1ccccc1 | 50 | 7.9
12 | C[C@H](NC(=O)[C@H](Cc1ccccc1)NC(=O)[C@@H](S)Cc1ccccc1)C(=O)O | 2.3 | 7.1
13 | CC[C@H](C)[C@H](S)C(=O)N[C@H](C(=O)N1CCC[C@H]1C(=O)O)C(C)C | 190 | 0.58
14 | C[C@H](NC(=O)[C@H](Cc1ccccc1)NC(=O)CS)C(=O)O | 14 | 220
15 | O=C(O)[C@H](Cc1cccc2ccccc12)NC(=O)[C@H](Cc1ccccc1)NC(=O)[C@@H](S)Cc1ccccc1 | 120 | 50
16 | CC[C@H](C)[C@H](S)C(=O)N[C@@H](C)C(=O)N1c2ccccc2CC1C(=O)O (stereo not given in full) | 180 | 3.3
17 | O=C(O)[C@H](CSCc1ccccc1)NC(=O)[C@H](Cc1ccccc1)NC(=O)[C@@H](S)Cc1ccccc1 | 40 | 14
18 | O=C(NC1(C(=O)O)CCCC1)[C@H](Cc1ccccc1)NC(=O)[C@@H](S)Cc1ccccc1 | 45 | 30
19 | CC(C)[C@H](NC(=O)[C@@H](S)CCc1ccccc1)C(=O)N[C@@H](Cc1ccc(O)cc1)C(=O)O | 10 | 1.6
20 | CC(OCc1ccccc1)[C@H](NC(=O)[C@@H](S)Cc1ccccc1)C(=O)N[C@@H](Cc1ccc(O)cc1)C(=O)O (stereo not given in full) | 100 | 34
21 | C[C@H](NC(=O)[C@@H](S)Cc1ccccc1)C(=O)N1CCCCC1C(=O)O (stereo not given in full) | 9.5 | 1.6
22 | O=C(O)[C@H](COCc1ccccc1)NC(=O)[C@H](Cc1ccccc1)NC(=O)[C@@H](S)Cc1ccccc1 | 50 | 12
23 | CC(c1ccccc1)[C@H](S)C(=O)N[C@H](C(=O)N1CCCC[C@H]1C(=O)O)C(C)C (stereo not given in full) | 180 | 110
24 | O=C(O)C1CCCN1C(=O)[C@H](Cc1ccccc1)NC(=O)[C@@H](S)Cc1ccccc1 (stereo not given in full) | 30 | 1.1
25 | C[C@H](NC(=O)[C@@H](S)CCc1ccccc1)C(=O)N1CCCC1C(=O)O (stereo not given in full) | 20 | 0.35
26 | CC(C)[C@H](NC(=O)[C@@H](S)Cc1ccccc1)C(=O)N1CC(O)CC1C(=O)O (stereo not given in full) | 63 | 100

The remaining compounds from weak to strong by IC50 [1], led by results:

Row | IC50 [1] [nM] | IC50 [2] [nM] | Structure (SMILES)
27 | 5.3 | 1.9 | CC[C@H](C)[C@H](S)C(=O)N[C@H](C(=O)N[C@@H](Cc1ccc(O)cc1)C(=O)O)C(C)C
28 | 5.3 | 0.4 | C[C@H](NC(=O)[C@@H](S)Cc1ccccc1)C(=O)N1C(C(=O)O)CC2CCCCC21 (stereo not given in full)
29 | 4.5 | 3.5 | CC[C@H](C)[C@H](NC(=O)[C@@H](S)c1ccccc1)C(=O)N[C@@H](Cc1ccc(O)cc1)C(=O)O
30 | 4.1 | 7.1 | CC[C@@H](C)[C@H](NC(=O)[C@@H](S)C(C)OCc1ccccc1)C(=O)N[C@@H](Cc1ccc(O)cc1)C(=O)O (stereo not given in full)
31 | 4 | 40 | C[C@H](NC(=O)[C@@H](S)Cc1ccccc1)C(=O)O
32 | 3.8 | 0.3 | C[C@H](NC(=O)[C@@H](S)Cc1ccccc1)C(=O)N1CCC[C@H]1C(=O)O
33 | 3.6 | 4 | CC(C)[C@H](NC(=O)[C@@H](S)Cc1ccccc1)C(=O)N[C@@H](Cc1ccc(O)cc1)C(=O)O
34 | 3.5 | 10 | CC[C@H](C)[C@H](S)C(=O)N[C@@H](Cc1ccccc1)C(=O)N[C@@H](Cc1ccc(O)cc1)C(=O)O
35 | 3 | 2.5 | CC[C@H](C)[C@H](NC(=O)[C@@H](S)Cc1ccccc1)C(=O)N[C@@H](Cc1ccc(O)cc1)C(=O)O
36 | 2.9 | 5.6 | O=C(O)[C@H](Cc1ccc(O)cc1)NC(=O)[C@H](Cc1ccccc1)NC(=O)[C@@H](S)Cc1ccccc1
37 | 2.8 | 4 | CCCC[C@H](NC(=O)[C@@H](S)Cc1ccccc1)C(=O)N[C@@H](Cc1ccc(O)cc1)C(=O)O
38 | 2.2 | 3 | CC(C)C[C@H](NC(=O)[C@@H](S)Cc1ccccc1)C(=O)N[C@@H](Cc1ccc(O)cc1)C(=O)O
39 | 1.4 | 0.26 | CC[C@@H](C)[C@H](NC(=O)[C@@H](S)C(C)C)C(=O)N[C@@H](Cc1ccc(O)cc1)C(=O)O
40 | 1.3 | 25 | C[C@H](NC(=O)[C@H](S)Cc1ccccc1)C(=O)N1CCC[C@H]1C(=O)O

From ChEMBL document CHEMBL1129519, “Optimal recognition of neutral endopeptidase and angiotensin-converting enzyme active sites by mercaptoacyldipeptides as a means to design potent dual inhibitors” (J Med Chem, 1996)
